Laboratory results as given in ChEMBL document CHEMBL1153733, “Imidazole derivatives as possible microbicides with dual protection” (Eur J Med Chem, 2010).
In brackets after ≈: the same amount, converted by molar mass.

The compounds below were run on Spermatozoa (assay: Sperimcidal activity against human spermatozoa assessed as sperm motility at 1 % drug solution%). Details: not given.
Format: functional
How it was run: (§1)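 Drop of sperm–compound mixture placed on slide under cover glass, examined by phase contrast microscopy in five fields; percentage of motile spermatozoa scored visually within 30–40 s. N-9 as reference control; some compounds tested as D-(-)-tartrate salts.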

| SMILES | Activity |
| --- | --- |
| Cc1ncc([N+](=O)[O-])n1CCOC(=O)CCN1CCN(c2ccc(F)cc2)CC1 | 88.24% |
| Cc1ncc([N+](=O)[O-])n1CCOS(C)(=O)=O | 94.12% |
| Cc1ncc([N+](=O)[O-])n1CCn1cnc2ccccc21 | 0% |
| Cc1ncc([N+](=O)[O-])n1CCOC(=O)CCn1ccnc1[N+](=O)[O-] | 100% |
| Cc1ncc([N+](=O)[O-])n1CCOC(=O)CCn1c([N+](=O)[O-])cnc1C | 88.24% |
| Cc1ncc([N+](=O)[O-])n1CCSC(=S)N1CCN(c2ccc([N+](=O)[O-])cc2)CC1 | 41.18% |
| Cc1ncc([N+](=O)[O-])n1CCOC(=O)CCn1ccnc1 | 100% |

Each compound was assayed on Candida albicans (assay: Antifungal activity against Candida albicans after 48 hrs by broth microdilution technique). Details: not given.
Format: functional
How it was run: (§2)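 Broth microdilution MIC per NCCLS guidelines in RPMI 1640 buffered with MOPS; starting inoculum of test culture 1–5 × 10³ CFU/mL.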

| SMILES | MIC |
| --- | --- |
| Cc1ncc([N+](=O)[O-])n1CCOC(=O)CCN1CCN(c2ccc(F)cc2)CC1 | > 50 µg/mL |
| Cc1ncc([N+](=O)[O-])n1CCOS(C)(=O)=O | > 50 µg/mL |
| Cc1ncc([N+](=O)[O-])n1CCn1cnc2ccccc21 | > 50 µg/mL |
| Cc1ncc([N+](=O)[O-])n1CCOC(=O)CCn1ccnc1[N+](=O)[O-] | > 50 µg/mL |
| Cc1ncc([N+](=O)[O-])n1CCOC(=O)CCn1c([N+](=O)[O-])cnc1C | > 50 µg/mL |
| Cc1ncc([N+](=O)[O-])n1CCSC(=S)N1CCN(c2ccc([N+](=O)[O-])cc2)CC1 | > 50 µg/mL |
| Cc1ncc([N+](=O)[O-])n1CCOC(=O)CCn1ccnc1 | > 50 µg/mL |

What follows are compounds tested on Cryptococcus neoformans (assay: Antifungal activity against Cryptococcus neoformans after 48 hrs by broth microdilution technique). Details: not given.
Format: functional
How it was run: as §2

| SMILES | MIC |
| --- | --- |
| Cc1ncc([N+](=O)[O-])n1CCOC(=O)CCN1CCN(c2ccc(F)cc2)CC1 | > 50 µg/mL |
| Cc1ncc([N+](=O)[O-])n1CCOS(C)(=O)=O | > 50 µg/mL |
| Cc1ncc([N+](=O)[O-])n1CCn1cnc2ccccc21 | > 50 µg/mL |
| Cc1ncc([N+](=O)[O-])n1CCOC(=O)CCn1ccnc1[N+](=O)[O-] | > 50 µg/mL |
| Cc1ncc([N+](=O)[O-])n1CCOC(=O)CCn1c([N+](=O)[O-])cnc1C | > 50 µg/mL |
| Cc1ncc([N+](=O)[O-])n1CCSC(=S)N1CCN(c2ccc([N+](=O)[O-])cc2)CC1 | > 50 µg/mL |
| Cc1ncc([N+](=O)[O-])n1CCOC(=O)CCn1ccnc1 | > 50 µg/mL |

The compounds below were run on Spermatozoa (assay: Sperimcidal activity against human spermatozoa assessed as sperm immobilization at 1 % drug solution%). Details: not given.
Format: functional
How it was run: as §1

| SMILES | Activity |
| --- | --- |
| Cc1ncc([N+](=O)[O-])n1CCn1cnc2ccccc21 | 100% |

What follows are compounds tested on Candida parapsilosis (assay: Antifungal activity against Candida parapsilosis after 48 hrs by broth microdilution technique). Details: Lodderomyces parapsilosis.
Format: functional
How it was run: as §2

| SMILES | MIC |
| --- | --- |
| Cc1ncc([N+](=O)[O-])n1CCOC(=O)CCN1CCN(c2ccc(F)cc2)CC1 | > 50 µg/mL |
| Cc1ncc([N+](=O)[O-])n1CCOS(C)(=O)=O | > 50 µg/mL |
| Cc1ncc([N+](=O)[O-])n1CCn1cnc2ccccc21 | > 50 µg/mL |
| Cc1ncc([N+](=O)[O-])n1CCOC(=O)CCn1ccnc1[N+](=O)[O-] | > 50 µg/mL |
| Cc1ncc([N+](=O)[O-])n1CCOC(=O)CCn1c([N+](=O)[O-])cnc1C | > 50 µg/mL |
| Cc1ncc([N+](=O)[O-])n1CCSC(=S)N1CCN(c2ccc([N+](=O)[O-])cc2)CC1 | > 50 µg/mL |
| Cc1ncc([N+](=O)[O-])n1CCOC(=O)CCn1ccnc1 | > 50 µg/mL |

Each compound was assayed on Aspergillus fumigatus (assay: Antifungal activity against Aspergillus fumigatus after 48 hrs by broth microdilution technique). Details: not given.
Format: functional
How it was run: as §2

| SMILES | MIC |
| --- | --- |
| Cc1ncc([N+](=O)[O-])n1CCOC(=O)CCN1CCN(c2ccc(F)cc2)CC1 | > 50 µg/mL |
| Cc1ncc([N+](=O)[O-])n1CCOS(C)(=O)=O | > 50 µg/mL |
| Cc1ncc([N+](=O)[O-])n1CCn1cnc2ccccc21 | > 50 µg/mL |
| Cc1ncc([N+](=O)[O-])n1CCOC(=O)CCn1ccnc1[N+](=O)[O-] | > 50 µg/mL |
| Cc1ncc([N+](=O)[O-])n1CCOC(=O)CCn1c([N+](=O)[O-])cnc1C | > 50 µg/mL |
| Cc1ncc([N+](=O)[O-])n1CCSC(=S)N1CCN(c2ccc([N+](=O)[O-])cc2)CC1 | > 50 µg/mL |
| Cc1ncc([N+](=O)[O-])n1CCOC(=O)CCn1ccnc1 | > 50 µg/mL |

The compounds below were run on HeLa (assay: Cytotoxicity against human HeLa cells at 200 ug/ml after 24 hrs by MTT assay). Details: not given.
Format: cell-based
How it was run: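 HeLa cells seeded at 5.0 × 10⁴ per well in DMEM with 10% FCS, 24 h at 37 °C in 5% CO₂; medium replaced with fresh medium containing test dilutions, 10% DMSO vehicle in control wells. After a further 24 h, MTT added; formazan dissolved in DMSO, OD read at 540 nm. Mean ± SE of 3 estimations.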

| SMILES | Activity |
| --- | --- |
| Cc1ncc([N+](=O)[O-])n1CCOC(=O)CCN1CCN(c2ccc(F)cc2)CC1 | Non-toxic |
| Cc1ncc([N+](=O)[O-])n1CCn1cnc2ccccc21 | Non-toxic |
| Cc1ncc([N+](=O)[O-])n1CCOC(=O)CCn1ccnc1[N+](=O)[O-] | Non-toxic |
| Cc1ncc([N+](=O)[O-])n1CCOC(=O)CCn1c([N+](=O)[O-])cnc1C | Non-toxic |
| Cc1ncc([N+](=O)[O-])n1CCSC(=S)N1CCN(c2ccc([N+](=O)[O-])cc2)CC1 | Non-toxic |
| Cc1ncc([N+](=O)[O-])n1CCOC(=O)CCn1ccnc1 | Non-toxic |

What follows are compounds tested on Sporothrix schenckii (assay: Antifungal activity against Sporothrix schenckii after 48 hrs by broth microdilution technique). Details: not given.
Format: functional
How it was run: as §2

| SMILES | MIC |
| --- | --- |
| Cc1ncc([N+](=O)[O-])n1CCOC(=O)CCN1CCN(c2ccc(F)cc2)CC1 | > 50 µg/mL |
| Cc1ncc([N+](=O)[O-])n1CCOS(C)(=O)=O | 50 µg/mL (≈ 201 µM) |
| Cc1ncc([N+](=O)[O-])n1CCn1cnc2ccccc21 | 50 µg/mL (≈ 184 µM) |
| Cc1ncc([N+](=O)[O-])n1CCOC(=O)CCn1ccnc1[N+](=O)[O-] | > 50 µg/mL |
| Cc1ncc([N+](=O)[O-])n1CCOC(=O)CCn1c([N+](=O)[O-])cnc1C | > 50 µg/mL |
| Cc1ncc([N+](=O)[O-])n1CCSC(=S)N1CCN(c2ccc([N+](=O)[O-])cc2)CC1 | > 50 µg/mL |
| Cc1ncc([N+](=O)[O-])n1CCOC(=O)CCn1ccnc1 | > 50 µg/mL |

The compounds below were run on Trichophyton mentagrophytes (assay: Antifungal activity against Trichophyton mentagrophytes after 48 hrs by broth microdilution technique). Details: not given.
Format: functional
How it was run: as §2

| SMILES | MIC |
| --- | --- |
| Cc1ncc([N+](=O)[O-])n1CCOC(=O)CCN1CCN(c2ccc(F)cc2)CC1 | 50 µg/mL (≈ 123 µM) |
| Cc1ncc([N+](=O)[O-])n1CCOS(C)(=O)=O | > 50 µg/mL |
| Cc1ncc([N+](=O)[O-])n1CCn1cnc2ccccc21 | > 50 µg/mL |
| Cc1ncc([N+](=O)[O-])n1CCOC(=O)CCn1ccnc1[N+](=O)[O-] | 50 µg/mL (≈ 148 µM) |
| Cc1ncc([N+](=O)[O-])n1CCOC(=O)CCn1c([N+](=O)[O-])cnc1C | 50 µg/mL (≈ 142 µM) |
| Cc1ncc([N+](=O)[O-])n1CCSC(=S)N1CCN(c2ccc([N+](=O)[O-])cc2)CC1 | > 50 µg/mL |
| Cc1ncc([N+](=O)[O-])n1CCOC(=O)CCn1ccnc1 | 50 µg/mL (≈ 170 µM) |

What follows are compounds tested on Trichomonas vaginalis (assay: Antitrichomonal activity against Trichomonas vaginalis after 48 hrs by trypan blue exclusion assay). Details: not given.
Format: functional
How it was run: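 Trophozoites in TYM medium; stock solutions serially diluted in TYM to concentrations up to 0.1 mg/mL, DMSO/TYM as vehicle control. Parasites added, incubated anaerobically at 37 °C, viability checked by trypan blue exclusion under microscope (200×) from 3 to 48 h. MIC = lowest concentration with all cells dead at 48 h. Metronidazole reference; run three times.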

| SMILES | MIC |
| --- | --- |
| Cc1ncc([N+](=O)[O-])n1CCOC(=O)CCN1CCN(c2ccc(F)cc2)CC1 | 1.54 µM (≈ 0.624 µg/mL) |
| Cc1ncc([N+](=O)[O-])n1CCOS(C)(=O)=O | 5.02 µM (≈ 1.25 µg/mL) |
| Cc1ncc([N+](=O)[O-])n1CCn1cnc2ccccc21 | 4.61 µM (≈ 1.25 µg/mL) |
| Cc1ncc([N+](=O)[O-])n1CCOC(=O)CCn1ccnc1[N+](=O)[O-] | 9.25 µM (≈ 3.13 µg/mL) |
| Cc1ncc([N+](=O)[O-])n1CCOC(=O)CCn1c([N+](=O)[O-])cnc1C | 20.6 µM (≈ 7.26 µg/mL) |
| Cc1ncc([N+](=O)[O-])n1CCSC(=S)N1CCN(c2ccc([N+](=O)[O-])cc2)CC1 | 2.87 µM (≈ 1.25 µg/mL) |
| Cc1ncc([N+](=O)[O-])n1CCOC(=O)CCn1ccnc1 | 10.7 µM (≈ 3.13 µg/mL) |
